Screening results: PubChem, several laboratories
CHOP inhibitor: inhibitors of CHOP induction in ER stress response. CHO-K1 CHOP-promoter luciferase, tunicamycin-induced, 15-18 h. inhibition, % at 10 µM. hit rate 3.8% among 220,000. AID 2732;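 active means compounds that reduced the stress-induced luciferase reporter signal by more than about 70% of percent inhibition, limit read from the data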;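 further: 0% = tunicamycin plus vehicle and 100% = wells without tunicamycin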
UPR XBP1 act: activators of adaptive arm of unfolded protein response (XBP1); AID 463104; CHO-XBP1 luciferase reporter, IRE1-XBP1 UPR activation, luminescence; percent of tunicamycin response, DMSO as zero; hit rate 0.33% among 330,000; activation, % at 20 µM;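 active means versus positive control, 20 µM dose yields 30% or more activation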;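 further: 100% = tunicamycin at 10 µg/mL and 0% = DMSO only wells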
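Assay system: IRE1-XBP1 luciferase reporter CHO line. Input: 1000 cells/well. Buffer or medium: F12 with 10% serum. Doses: 20 µM, 1% DMSO. Times: overnight seeding at 37 °C, 6 h compound treatment at 37 °C. Technique: Steady-Glo luciferase glow luminescence, 10 min after reagent addition.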
UPR CHOP act: apoptotic UPR (CHOP) activation | CHO-CHOP luciferase reporter, luminescence; percent of tunicamycin response over DMSO baseline | activation, % at 10 µM | hit rate 0.34% among 330,000 | AID 449763;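 active means at 10 µM dose, activation of 40% or more, normalized to positive control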;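 further: 100% = tunicamycin at 10 µg/mL and 0% = DMSO alone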
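measured by = luciferase luminescence | assay system = CHO-CHOP cells, stable luciferase reporter of PERK-eIF2a-CHOP signalling | amount = 500 reporter cells seeded per well | timing = 6 h compound exposure at 37 °C after overnight seeding | controls = positive tunicamycin 10 µg/mL, negative DMSO alone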
PvdQ acylase: blocks Pseudomonas aeruginosa PvdQ acylase activity. purified PvdQ acylase, fluorescence plate reader. inhibition, % at 10 µM. hit rate 0.063% among 340,000. AID 488965; in the data active means inhibition above about 30%, passing the limit was not always enough;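 further: 0% = vehicle neutral wells and 100% = reference inhibitor wells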
* marks the source's active call; other numbers are inactive results; x = not tested or not shown. The entries come from a sample that favours hits as a whole.

SMILES	CHOP inhibitor	UPR XBP1 act	UPR CHOP act	PvdQ acylase
COc1ccc2nc(NC(=O)Nc3cccc4ccccc34)sc2c1	88*	9	6	0
CCOC(=O)N1CCN(c2nc3ccccn3c(=O)c2C=O)CC1	x	-1	1	31*
Cc1ccc(C(C)C)c(OCCCN(C)Cc2ccccc2)c1	75*	-1	1	-5
Cc1noc(C)c1C(=O)Nc1nc(C23CC4CC(CC(C4)C2)C3)cs1	83*	3	6	-15
COc1ccccc1NC(=O)COC(=O)C1CC1	3	-4	0	-14
Cc1cc(NC(=O)c2ccc([N+](=O)[O-])cc2Cl)no1	x	5	7	40*
Cc1cc(C(=O)CSc2nc3ccccc3[nH]2)c(C)n1CC1CCCO1 (stereo not given)	74*	-4	-3	3
O=C(COC(=O)c1ccc(F)c(S(=O)(=O)N2CCOCC2)c1)NCc1ccc(Cl)cc1	x	3	1	-27
Cc1ccccc1Cn1cc(NC(=O)c2noc3c2CC(C(C)(C)C)CC3)cn1 (stereo not given)	86*	2	1	7
CCCCn1c(=N)n(CC(O)COc2ccc(C)cc2)c2ccccc21 (stereo not given)	72*	-1	0	-16
Cn1c(O)c(N=Nc2ccccc2)c2ccccc21	x	-3	1	8
Cc1ccc(Nc2cc(C)nn2-c2nc(C)cc(=O)[nH]2)cc1	x	-3	190*	0
CCOC(=O)c1c(C)[nH]c(C(=O)OCCOc2ccc(Cl)cc2)c1C	72*	0	0	2
O=C(Nc1ccc(Br)cc1)NC1CCCCCCC1	x	-3	5	-5
O=C(N/N=C/c1cc(Cl)ccc1O)c1ccc(Br)cc1	80*	x	x	-10
CN(C)C(=O)Cn1cnc2c(cnn2-c2ccccc2Cl)c1=O	89*	-1	1	-3
CCC(=O)c1c[nH]c(C(=O)NCCCn2ccnc2)c1	26	-2	0	-14
O=C1NN(c2ccc(F)cc2)C(=O)/C1=C\c1cnn(-c2ccccc2)c1	70*	20	7	x
Cc1cc(C)cc(OCc2ccc(C(=O)O)o2)c1	48	1	-2	-8
Cc1nn(-c2nnc(NCc3ccccc3)nn2)c(C)c1Br	73*	0	1	-7
COc1ccc2ccccc2c1C(O)c1nccn1C (stereo not given)	84*	2	1	-15
Cc1oc(-c2ccc(Cl)cc2)nc1CN1CCC(C(=O)N2CCc3ccccc3C2)CC1	91*	6	0	0
O=C1c2ccccc2C(=O)C1c1ccnc2ccccc12	83*	-5	-7	8
COc1c(F)c(F)c(C(=O)Nc2ccc(N3CCN(Cc4ccccc4)CC3)cc2)c(F)c1F	88*	0	4	-14
COCC(=O)Nc1ncc(S(=O)(=O)c2ccc([N+](=O)[O-])cc2)s1	-9	-1	1	-11
SMILES	CHOP inhibitor	UPR XBP1 act	UPR CHOP act	PvdQ acylase
O=C(NC12CC3CC(CC(C3)C1)C2)c1cncc(Br)c1	x	4	0	-6
Cc1ccc2[nH]c(=O)c3cc(C(=O)N(CCCOC(C)C)Cc4ccco4)sc3c2c1	36	3	0	-5
C/C(CCc1oc2ccccc2c1-c1ccc(C)o1)=N/O	41	-3	-1	-14
Cc1cccnc1NC(=O)COc1ccc2oc3c(c2c1)CCCC3	36	1	3	-1
COc1ccc(/C=C(\NC(=O)c2ccccc2)C(=O)NCCN2CCOCC2)cc1	x	-2	1	11
COc1ccc(-c2csc(Nc3ccc(S(=O)(=O)Nc4cc(OC)nc(OC)n4)cc3)n2)cc1	89*	0	3	1
Cc1ccc(SCCC(=O)NC2CC2)cc1	-12	-1	-2	8
CC(C)(C)NC(=O)NC(=O)CSc1ncc(C(F)(F)F)cc1Cl	74*	0	2	-4
COCCn1c(SCc2ccc(Cl)cc2)nc2c1c(=O)[nH]c(=O)n2C	x	6	1	8
COc1ccc(NC(=O)CN2C(=O)NC3(CCCC3)C2=O)cc1Cl	x	-4	0	-10
c1ccc(-c2noc(-c3ccc4ccccc4c3)n2)nc1	93*	-7	-9	-3
CCCCNc1c2c3c(cccc3n(C)c1=O)C(=O)c1ccccc1-2	82*	0	-1	-2
CCCCCn1c(SCCc2ccccc2)nc2c1c(=O)[nH]c(=O)n2C	93*	-1	1	-7
Cn1c(=O)[nH]c(=O)c2c1nc1n2CC(COc2ccc3ccccc3c2)O1 (stereo not given)	8	0	3	10
Fc1ccccc1CNCc1ccc2c(c1)OCO2	x	-3	2	-9
Cc1sc(NC(=O)CSc2nnnn2C2CCCC2)c(C#N)c1C	43	-4	-2	-12
O=C1CCCCC1Nc1ccc(Br)cc1 (stereo not given)	x	x	x	14
CCN(CC)c1ccc(NC(=O)Cn2cc3c(n2)CCC(C)C3)c(C)c1 (stereo not given)	79*	-3	-1	-11
CCOC(=O)C1=C(CN2CCC(C)CC2)NC(=O)NC1c1ccc(Cl)cc1 (stereo not given)	87*	-3	-3	-8
COc1ccc(NC(=O)CN2CCN(C(=O)N3CCOCC3)CC2)cc1	x	-4	1	10
C=C(C)c1cccc(C(C)(C)NC(=O)N(Cc2ccccc2)Cc2ccco2)c1	83*	9	-3	-18
CCN(CC)C(=S)SSC(=S)N(CC)CC	1	-3	158*	-6
CCC(C)Sc1nc2c(c(=O)[nH]1)C(c1cccs1)C1=C(CCCC1=O)N2 (stereo not given)	82*	1	-1	0
COc1ccc(N2CCN(C(=O)c3ccc(C(C)(C)C)cc3)CC2)cc1	85*	0	0	6
CC(C)(C)NC(=O)CC1C(=O)NCCN1Cc1c(F)cccc1Cl (stereo not given)	17	0	-1	-11
SMILES	CHOP inhibitor	UPR XBP1 act	UPR CHOP act	PvdQ acylase
CCc1ccc(OCCCOc2ccc(C=O)cc2)cc1	73*	0	0	-8
Cc1cc(C)nc(NS(=O)(=O)c2ccc(N/C=C/C(=O)c3ccc(Cl)c(Cl)c3)cc2)n1	80*	-2	0	-2
CC1(C)CC2CC(C)(CN2C(=O)c2cc(-c3ccccc3O)on2)C1 (stereo not given)	76*	1	3	-7
Cc1c(CCOC(=O)CC23CC4CC(CC(C)(C4)C2)C3)sc[n+]1CC(=O)c1ccccc1	54	-2	-1	-6
O=C(Nc1ccon1)c1ccc(OC2CCCC2)cc1	78*	0	7	4
COc1ccc(CN2CCNC(=O)C2CC(=O)NCCSc2nccn2C)cc1OC (stereo not given)	-1	2	-1	-16
Cc1cc(C)c[n+](-c2[nH]c(=O)sc2/C=N/NC([S-])=Nc2ccccc2)c1	15	2	2	-4
C/C=C/Cn1c(SC)nc2c1c(=O)[nH]c(=O)n2C	9	4	-3	-1
